Results: ChEMBL document CHEMBL1138351, “Small, potent, and selective diaryl phosphonate inhibitors for urokinase-type plasminogen activator with in vivo antimetastatic properties” (J Med Chem, 2007)

How the values were obtained:
[1] = Stability in human plasma after 3 hrs; assay type: ADME, cell-free; details: read-out: Stability
Outline: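 Compound was added from 10 mM DMSO stock to human plasma at 200 µM final and shaken at 37 °C for up to 24 h. Aliquots were quenched in methanol and centrifuged. The supernatant was diluted with internal standard and analysed by LC/MS/MS in triplicate. Result is given as % parent compound remaining.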

[2] = biological target: Urokinase-type plasminogen activator (Rattus norvegicus, UniProt P29598); assay: Inhibition of rat uPA
Sequence of Urokinase-type plasminogen activator (Rattus norvegicus, UniProt P29598) (P29598 20-177 limits assumed): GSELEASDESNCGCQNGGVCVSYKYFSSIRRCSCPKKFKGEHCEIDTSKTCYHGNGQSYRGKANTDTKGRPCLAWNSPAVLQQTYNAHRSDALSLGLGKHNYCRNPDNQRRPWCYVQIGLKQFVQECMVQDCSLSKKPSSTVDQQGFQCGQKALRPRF
Sequence of Urokinase-type plasminogen activator (Rattus norvegicus, UniProt P29598) (P29598 179-432 limits assumed): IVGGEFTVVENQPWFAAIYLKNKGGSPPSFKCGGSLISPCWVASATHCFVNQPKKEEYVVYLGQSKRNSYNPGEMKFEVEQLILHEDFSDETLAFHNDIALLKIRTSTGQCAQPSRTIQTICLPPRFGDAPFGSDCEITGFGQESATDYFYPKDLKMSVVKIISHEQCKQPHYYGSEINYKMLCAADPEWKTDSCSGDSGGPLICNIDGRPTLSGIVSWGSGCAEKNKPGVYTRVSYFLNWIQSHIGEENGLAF

[3] = biological target: Urokinase-type plasminogen activator (Mus musculus, UniProt P06869); assay: Inhibition of mouse uPA
Sequence of Urokinase-type plasminogen activator (Mus musculus, UniProt P06869) (P06869 21-178 limits assumed): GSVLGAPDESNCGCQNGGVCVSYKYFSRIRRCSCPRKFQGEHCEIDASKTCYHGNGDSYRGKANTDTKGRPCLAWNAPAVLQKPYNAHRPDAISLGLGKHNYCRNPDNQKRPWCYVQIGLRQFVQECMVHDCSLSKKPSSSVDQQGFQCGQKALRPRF
Sequence of Urokinase-type plasminogen activator (Mus musculus, UniProt P06869) (P06869 180-433 limits assumed): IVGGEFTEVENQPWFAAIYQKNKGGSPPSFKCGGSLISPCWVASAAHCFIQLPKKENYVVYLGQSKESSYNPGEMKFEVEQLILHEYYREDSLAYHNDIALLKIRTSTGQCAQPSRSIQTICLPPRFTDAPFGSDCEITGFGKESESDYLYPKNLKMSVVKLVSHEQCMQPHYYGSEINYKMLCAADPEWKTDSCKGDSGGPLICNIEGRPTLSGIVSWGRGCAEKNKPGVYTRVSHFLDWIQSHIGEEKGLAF

[4] = biological target: Plasminogen (Mus musculus, UniProt P20918); assay: Inhibition of mouse plasmin
Sequence of Plasminogen (Mus musculus, UniProt P20918) (P20918 98-581 limits assumed): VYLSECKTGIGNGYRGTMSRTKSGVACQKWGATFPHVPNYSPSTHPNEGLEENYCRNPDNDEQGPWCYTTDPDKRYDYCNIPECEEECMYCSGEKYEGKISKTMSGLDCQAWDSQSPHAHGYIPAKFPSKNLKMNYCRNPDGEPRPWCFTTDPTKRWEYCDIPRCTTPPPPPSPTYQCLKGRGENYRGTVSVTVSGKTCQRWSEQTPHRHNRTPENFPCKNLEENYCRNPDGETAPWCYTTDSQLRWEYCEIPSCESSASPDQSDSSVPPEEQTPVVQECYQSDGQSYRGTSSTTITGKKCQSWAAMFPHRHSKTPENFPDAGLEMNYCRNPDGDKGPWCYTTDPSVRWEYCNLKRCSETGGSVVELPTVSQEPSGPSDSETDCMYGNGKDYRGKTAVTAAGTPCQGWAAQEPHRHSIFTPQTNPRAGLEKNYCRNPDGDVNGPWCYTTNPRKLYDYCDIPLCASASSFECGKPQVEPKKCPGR
Sequence of Plasminogen (Mus musculus, UniProt P20918) (P20918 582-812 limits assumed): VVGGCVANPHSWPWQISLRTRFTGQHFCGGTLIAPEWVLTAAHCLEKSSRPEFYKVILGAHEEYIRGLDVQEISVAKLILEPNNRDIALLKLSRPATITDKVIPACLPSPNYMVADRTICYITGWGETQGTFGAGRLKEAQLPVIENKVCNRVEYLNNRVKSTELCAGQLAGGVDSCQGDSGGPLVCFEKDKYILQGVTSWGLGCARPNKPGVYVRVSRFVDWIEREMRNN

[5] = biological target: Plasminogen (Rattus norvegicus, UniProt Q01177); assay: Inhibition of rat plasmin
Sequence of Plasminogen (Rattus norvegicus, UniProt Q01177) (Q01177 97-581 limits assumed): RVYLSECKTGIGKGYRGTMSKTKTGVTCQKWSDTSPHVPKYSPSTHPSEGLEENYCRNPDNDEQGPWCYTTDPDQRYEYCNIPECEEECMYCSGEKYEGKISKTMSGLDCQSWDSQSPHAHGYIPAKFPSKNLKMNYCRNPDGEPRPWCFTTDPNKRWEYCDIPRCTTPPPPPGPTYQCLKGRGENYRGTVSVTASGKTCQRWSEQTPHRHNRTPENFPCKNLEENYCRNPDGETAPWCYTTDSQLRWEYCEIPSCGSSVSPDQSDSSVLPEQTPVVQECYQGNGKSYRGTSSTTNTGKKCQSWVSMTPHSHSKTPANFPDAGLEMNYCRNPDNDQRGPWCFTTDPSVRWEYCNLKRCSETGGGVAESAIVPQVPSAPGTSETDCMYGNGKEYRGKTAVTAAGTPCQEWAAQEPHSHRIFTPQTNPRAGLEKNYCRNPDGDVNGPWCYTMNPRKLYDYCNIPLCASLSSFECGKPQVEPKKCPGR
Sequence of Plasminogen (Rattus norvegicus, UniProt Q01177) (Q01177 582-812 limits assumed): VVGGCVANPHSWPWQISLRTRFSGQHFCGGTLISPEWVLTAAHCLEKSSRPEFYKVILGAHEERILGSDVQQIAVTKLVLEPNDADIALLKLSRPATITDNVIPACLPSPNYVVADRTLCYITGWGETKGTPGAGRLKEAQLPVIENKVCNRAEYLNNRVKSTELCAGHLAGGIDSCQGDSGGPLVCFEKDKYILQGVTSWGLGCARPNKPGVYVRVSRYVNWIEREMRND

[6] = biological target: Prothrombin (Rattus norvegicus, UniProt P18292); assay: Inhibition of rat thrombin
[7] = biological target: Prothrombin (Mus musculus, UniProt P19221); assay: Inhibition of mouse thrombin
[8] = biological target: Plasminogen (Homo sapiens, UniProt P00747); assay: Inhibition of human plasmin
Sequence of Plasminogen (Homo sapiens, UniProt P00747) (P00747 97-580 limits assumed): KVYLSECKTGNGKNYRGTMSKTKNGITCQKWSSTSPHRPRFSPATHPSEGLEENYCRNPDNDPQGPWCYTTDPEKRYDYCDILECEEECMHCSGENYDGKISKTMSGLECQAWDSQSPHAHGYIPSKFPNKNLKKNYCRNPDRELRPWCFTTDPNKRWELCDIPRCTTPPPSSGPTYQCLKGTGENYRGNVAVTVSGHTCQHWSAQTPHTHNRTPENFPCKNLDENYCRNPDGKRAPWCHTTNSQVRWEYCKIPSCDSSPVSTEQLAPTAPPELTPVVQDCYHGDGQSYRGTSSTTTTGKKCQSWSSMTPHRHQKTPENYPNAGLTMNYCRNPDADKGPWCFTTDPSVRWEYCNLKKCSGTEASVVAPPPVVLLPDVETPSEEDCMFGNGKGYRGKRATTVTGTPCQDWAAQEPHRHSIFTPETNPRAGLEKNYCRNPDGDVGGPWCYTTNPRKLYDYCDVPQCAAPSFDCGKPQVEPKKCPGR
Sequence of Plasminogen (Homo sapiens, UniProt P00747) (P00747 581-810 limits assumed): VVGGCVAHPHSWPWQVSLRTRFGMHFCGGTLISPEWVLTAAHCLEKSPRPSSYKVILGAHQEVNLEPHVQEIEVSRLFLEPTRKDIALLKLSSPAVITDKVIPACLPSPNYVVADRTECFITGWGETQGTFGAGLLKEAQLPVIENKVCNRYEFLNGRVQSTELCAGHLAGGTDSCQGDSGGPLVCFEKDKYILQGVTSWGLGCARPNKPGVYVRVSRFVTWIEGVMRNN
Outline: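 Plasmin from human plasma at about 5 mU was preincubated with inhibitor (0–250 µM final) for 15 min at 37 °C. Substrate was S-2366 at 580 µM in Tris pH 7.4. Initial rate was read at 405 nm, in duplicate. IC50 came from a four-parameter logistic fit.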

[9] = biological target: Prothrombin (Homo sapiens, UniProt P00734); assay: Inhibition of human thrombin
Outline: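 Human plasma thrombin was assayed at 37 °C in Tris pH 8.3. […] Initial rate was read at 405 nm, in duplicate. IC50 was obtained from a four-parameter logistic fit.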

[10] = Distribution coefficient, log D in octanol and phosphate buffer saline at pH 7.4; assay type: physicochemical; details: octanol/phosphate buffered saline
Outline: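 A 10 mM DMSO stock was added to a 1:1 octanol/PBS pH 7.4 mixture. Measured in duplicate.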

[11] = Apparent solubility in phosphate buffered saline at pH 7.4 after 2 hrs; assay type: ADME
Outline: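 Compounds were serially diluted from 10 mM DMSO stock into PBS pH 7.4 (2% DMSO final), giving 1–200 µM final at eight concentrations, in duplicate. Incubation was 2 h at 37 °C. Solubility was taken as the onset of increased absorbance at 620 nm.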

[12] = Chemical stability assessed as half life of hydrolysis at pH 1; assay type: physicochemical; details: buffer
[13] = Chemical stability assessed as half life of hydrolysis at pH 4; assay type: physicochemical; details: buffer
[14] = Chemical stability assessed as half life of hydrolysis at pH 7.4; assay type: physicochemical; details: buffer
[15] = Chemical stability assessed as half life of hydrolysis at pH 8.8; assay type: physicochemical; details: buffer
[16] = Antitumor activity aganist Brown Norwegian rat bearing BN472 tumor assessed as reduction of tumor size at 0.1 mg/kg, ip administered once daily after 4 days of tumor transplantation for 17 to 18 days relative to control; assay type: functional; design: scale not given: the % may be the effect or the level left; details: route intraperitoneal
Outline: (§1)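 Rats bearing orthotopic BN472 breast tumours (grown three days) were dosed i.p. daily from day 4 for 17–18 days at 0.1 or 1 mg/kg. Vehicle-only i.p. controls were included. Tumour size and tumour weight were measured at the end of the treatment period and compared with controls.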

[17] = Antitumor activity against Brown Norwegian rat bearing BN472 tumor assessed as reduction of tumor size at 1 mg/kg, ip administered once daily after 4 days of tumor transplantation for 17 to 18 days relative to control; assay type: functional; design: scale not given: the % may be the effect or the level left; details: route intraperitoneal; outline: as §1
[18] = Antitumor activity aganist Brown Norwegian rat bearing BN472 tumor assessed as reduction of tumor weight at 0.1 mg/kg, ip administered once daily after 4 days of tumor transplantation for 17 to 18 days relative to control; assay type: functional; design: scale not given: the % may be the effect or the level left; details: route intraperitoneal; outline: as §1
[19] = Antitumor activity against Brown Norwegian rat bearing BN472 tumor assessed as reduction of tumor weight at 1 mg/kg, ip administered once daily after 4 days of tumor transplantation for 17 to 18 days relative to control; assay type: functional; design: scale not given: the % may be the effect or the level left; details: route intraperitoneal; outline: as §1
[20] = Antimetastatic activity against Brown Norwegian rat bearing BN472 tumor assessed as decrease in number of lung foci at 0.1 mg/kg, ip administered once daily after 4 days of tumor transplantation for 17 to 18 days relative to control; assay type: functional; design: scale not given: the % may be the effect or the level left; details: route intraperitoneal
Outline: (§2)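 BN472 breast tumours implanted orthotopically in rats and left to grow three days. From day 4, compounds were given i.p. daily for 17–18 days at 0.1 or 1 mg/kg. Controls received vehicle i.p. only. Lung foci were counted and axillary lymph nodes weighed at the end of treatment. Groups were compared with control at an unadjusted significance level of P 0.05.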

[21] = Antimetastatic activity against Brown Norwegian rat bearing BN472 tumor assessed as decrease in number of lung foci at 1 mg/kg, ip administered once daily after 4 days of tumor transplantation for 17 to 18 days relative to control; assay type: functional; design: scale not given: the % may be the effect or the level left; details: route intraperitoneal; outline: as §2
[22] = Antimetastatic activity against Brown Norwegian rat bearing BN472 tumor assessed as reduction of axillary lymph node weight at 0.1 mg/kg, ip administered once daily after 4 days of tumor transplantation for 17 to 18 days relative to control; assay type: functional; design: scale not given: the % may be the effect or the level left; details: route intraperitoneal; outline: as §2
[23] = Antimetastatic activity against Brown Norwegian rat bearing BN472 tumor assessed as reduction of axillary lymph node weight at 1 mg/kg, ip administered once daily after 4 days of tumor transplantation for 17 to 18 days relative to control; assay type: functional; design: scale not given: the % may be the effect or the level left; details: route intraperitoneal; outline: as §2
[24] = Antimetastatic activity against Brown Norwegian rat bearing BN472 tumor assessed as reduction of interpectoral lymph node weight at 0.1 mg/kg, ip administered once daily after 4 days of tumor transplantation for 17 to 18 days relative to control; assay type: functional; design: scale not given: the % may be the effect or the level left; details: route intraperitoneal
[25] = Antimetastatic activity against Brown Norwegian rat bearing BN472 tumor assessed as reduction of interpectoral lymph node weight at 1 mg/kg, ip administered once daily after 4 days of tumor transplantation for 17 to 18 days relative to control; assay type: functional; design: scale not given: the % may be the effect or the level left; details: route intraperitoneal
[26] = system: Rattus norvegicus; assay: Toxicity in Brown Norwegian rat bearing BN472 tumor assessed as effect on body weight at 0.1 mg/kg, ip administered once daily after 4 days of tumor transplantation for 17 to 18 days relative to control; assay type: organism-based; design: dose 0.1 mg/kg, route intraperitoneal; details: in vivo
Outline: (§3)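 Orthotopic BN472 breast tumour model in rats. Daily i.p. dosing at 0.1 or 1 mg/kg started on day 4 and ran 17–18 days, with vehicle-only i.p. controls. Side effects were assessed from body weight and the weights of several organs, compared with controls.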

[27] = system: Rattus norvegicus; assay: Toxicity in Brown Norwegian rat bearing BN472 tumor assessed as effect on body weight at 1 mg/kg, ip administered once daily after 4 days of tumor transplantation for 17 to 18 days relative to control; assay type: organism-based; design: dose 1 mg/kg, route intraperitoneal; details: in vivo; outline: as §3
[28] = system: Rattus norvegicus; assay: Toxicity in Brown Norwegian rat bearing BN472 tumor assessed as increase in lung weight at 0.1 mg/kg, ip administered once daily after 4 days of tumor transplantation for 17 to 18 days relative to control; assay type: organism-based; design: dose 0.1 mg/kg, route intraperitoneal; details: in vivo; outline: as §3
[29] = system: Rattus norvegicus; assay: Toxicity in Brown Norwegian rat bearing BN472 tumor assessed as increase in uterus weight at 0.1 mg/kg, ip administered once daily after 4 days of tumor transplantation for 17 to 18 days relative to control; assay type: organism-based; design: dose 0.1 mg/kg, route intraperitoneal; details: in vivo; outline: as §3
[30] = system: Rattus norvegicus; assay: Toxicity in Brown Norwegian rat bearing BN472 tumor assessed as increase in uterus weight at 1 mg/kg, ip administered once daily after 4 days of tumor transplantation for 17 to 18 days relative to control; assay type: organism-based; design: dose 1 mg/kg, route intraperitoneal; details: in vivo; outline: as §3
[31] = system: Rattus norvegicus; assay: Toxicity in Brown Norwegian rat bearing BN472 tumor assessed as decrease in spleen weight at 0.1 mg/kg, ip administered once daily after 4 days of tumor transplantation for 17 to 18 days relative to control; assay type: organism-based; design: dose 0.1 mg/kg, route intraperitoneal; scale not given: the % may be the effect or the level left; details: in vivo; outline: as §3
[32] = system: Rattus norvegicus; assay: Toxicity in Brown Norwegian rat bearing BN472 tumor assessed as decrease in spleen weight at 1 mg/kg, ip administered once daily after 4 days of tumor transplantation for 17 to 18 days relative to control; assay type: organism-based; design: dose 1 mg/kg, route intraperitoneal; scale not given: the % may be the effect or the level left; details: in vivo; outline: as §3
[33] = system: Rattus norvegicus; assay: Toxicity in Brown Norwegian rat bearing BN472 tumor assessed as decrease in liver weight at 0.1 mg/kg, ip administered once daily after 4 days of tumor transplantation for 17 to 18 days relative to control; assay type: organism-based; design: dose 0.1 mg/kg, route intraperitoneal; scale not given: the % may be the effect or the level left; details: in vivo; outline: as §3
[34] = system: Rattus norvegicus; assay: Toxicity in Brown Norwegian rat bearing BN472 tumor assessed as decrease in liver weight at 1 mg/kg, ip administered once daily after 4 days of tumor transplantation for 17 to 18 days relative to control; assay type: organism-based; design: dose 1 mg/kg, route intraperitoneal; scale not given: the % may be the effect or the level left; details: in vivo; outline: as §3
[35] = system: Rattus norvegicus; assay: Toxicity in Brown Norwegian rat bearing BN472 tumor assessed as increase in kidney weight at 0.1 mg/kg, ip administered once daily after 4 days of tumor transplantation for 17 to 18 days relative to control; assay type: organism-based; design: dose 0.1 mg/kg, route intraperitoneal; details: in vivo; outline: as §3
[36] = system: Rattus norvegicus; assay: Toxicity in Brown Norwegian rat bearing BN472 tumor assessed as increase in kidney weight at 1 mg/kg, ip administered once daily after 4 days of tumor transplantation for 17 to 18 days relative to control; assay type: organism-based; design: dose 1 mg/kg, route intraperitoneal; details: in vivo; outline: as §3
[37] = system: Rattus norvegicus; assay: Toxicity in Brown Norwegian rat bearing BN472 tumor assessed as decrease in adrenal weight at 0.1 mg/kg, ip administered once daily after 4 days of tumor transplantation for 17 to 18 days relative to control; assay type: organism-based; design: dose 0.1 mg/kg, route intraperitoneal; scale not given: the % may be the effect or the level left; details: in vivo; outline: as §3
[38] = biological target: Urokinase-type plasminogen activator (Homo sapiens, UniProt P00749)

SMILES: COC(=O)NC(Cc1ccc(NC(=N)N)cc1)P(=O)(Oc1ccccc1)Oc1ccccc1 (stereo not drawn)
- remaining at 3 h [1]: 63%
- IC50 [2]: 0.0195 µM
- IC50 [3]: 0.032 µM
- IC50 [4]: 25 µM
- IC50 [5]: 15 µM
- IC50 [6]: > 100 µM
- IC50 [7]: 42 µM
- IC50 [8]: 13 µM
- IC50 [9]: 17 µM
- logD [10]: 1.1
- solubility at 2 h [11]: > 200 µM
- half-life [12]: > 336 h
- half-life [13]: > 336 h
- half-life [14]: 120 h
- half-life [15]: 6 h
- Activity [16]: 17%
- Activity [17]: 11%
- Activity [18]: 27%
- Activity [19]: 9%
- Activity [20]: 29%
- Activity [21]: 61%
- Activity [22]: 46%
- Activity [23]: 61%
- Activity [24]: 10%
- Activity [25]: 8%
- Activity [26]: 168.5 g
- Activity [27]: 169.5 g
- Activity [28]: 3%
- Activity [29]: 30%
- Activity [30]: 36%
- Activity [31]: 17%
- Activity [32]: 12%
- Activity [33]: 2%
- Activity [34]: 3%
- Activity [35]: 3%
- Activity [36]: 8%
- Activity [37]: 3%
- Kapp [38]: 62000 M⁻¹ s⁻¹
